# INS promoter act = TRM-6 insulin promoter activation; TRM-6 cells (human fetal islet line), insulin promoter eGFP reporter, imaging; plate-scaled: unstimulated 0, stimulated control 100; activation, % at 2 µM; hit rate 0.81% among 130,000;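 active means activation at 2 µM above a set limit, confirmed on inspection of the cell images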;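 further: share of cells whose green reporter signal exceeds an intensity cutoff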
#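 Test system: TRM-6 insulin promoter–eGFP reporter cells / Quantity: 1,000 cells per well / Reagent: tamoxifen inducer, 0.75 µM, in seeding medium / Compound dosing: 2 µM final, single concentration / Schedule: overnight tamoxifen, then two-day compound incubation at 37 °C / Measured by: automated fluorescence imaging of paraformaldehyde-fixed, Hoechst-counterstained cells, green channel / Read-out: percent activation from GFP-positive cell fraction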
# * hit, by the source's call; [ ] = remark or other dose. Shown is part of a subset that was picked to be rich in hits.
SMILES,INS promoter act
COc1ccc(N=Cc2sc(O)c3ccccc23)cc1,0
Cc1cccc(OCCC(=O)Nc2ccc(F)c(F)c2)c1,0
CCCOP(=O)(OCCC)c1c([N+](=O)[O-])cc(C(F)(F)F)cc1[N+](=O)[O-],9
CCOCc1[nH]c(=S)[nH]c(=O)c1Cc1ccc(OC(C)C)cc1,-9
CN(C)c1ccc(NC(=O)COC(=O)CCC(=O)c2ccc(F)cc2)cc1,-3
COC(=O)CN1C(=O)S/C(=C/c2cc(C)n(C)c2C)C1=O,-4
Cc1csc(NC(=O)c2ccccc2C(=O)O)n1,7
CC1=NN(c2ccccc2)C(=O)/C1=C/C=C/c1ccc(N(C)C)cc1,0
CCOC(=O)c1cccc(NC(=O)c2cccnc2)c1,9
Cn1nc(C(=O)NCc2cccs2)c2ccccc2c1=O,76*
CCN(CC)C(=O)CSc1nc2ccccc2c(=O)n1CCC(=O)N1CCN(c2ccccc2)CC1,0
O=C(CSCc1ccccc1)N1CCN(c2ccc(F)cc2)CC1,-4
CN(Cc1nc(-c2ccncc2)no1)S(=O)(=O)c1ccccc1,24
Cc1ccccc1C(=O)OCCN1CCOCC1,8
CCOC(=O)COn1c(SCC(=O)OCC)nc2ccccc2c1=O,4
COc1ccc(OC)c(NC(=O)CSc2nnc(CNC(=O)COc3ccc(Cl)cc3)o2)c1,129*
COc1ccc(C2C(C(C)=O)=C(Nc3ccccc3)CC(C)(O)C2C(C)=O)cc1OC (stereo not given),215
CCc1cccc(NC(=O)C2CCCN(S(=O)(=O)c3c(C)[nH]c(=O)[nH]c3=O)C2)c1 (stereo not given),83*
COc1ccc(S(=O)(=O)n2nc(C)cc2C)c(C)c1C,-7
OC(COCc1ccco1)CN1CCN(C(c2ccccc2)c2ccccc2)CC1 (stereo not given),129*
COc1ccccc1NS(=O)(=O)c1ccc(N/N=C/c2c(C)nn(-c3ccccc3)c2N2CCCC2)c([N+](=O)[O-])c1,-4
CC1(C)CC(=O)C2=C(C1)Nc1cc3c(cc1C2c1ccc(F)cc1)OCO3 (stereo not given),100*
COc1cnn(-c2ccc(C)cc2)c(=O)c1Cl,146
CCn1c(SCC(=O)O)nc2ccccc21,0
C=CCN1C(=O)/C(=C\C=C2\N(C)c3ccccc3C2(C)C)SC1=S,614*[fluoresces]
SMILES,INS promoter act
OC(CN1CCN(c2ccccc2)CC1)Cn1c2ccccc2c2ccccc21 (stereo not given),-8
COCc1cc(C)nc(Nc2ccccc2C)c1C#N,408*
CCOC(=O)c1cc2sccc2n1Cc1ccccc1,0
CCOC(=O)c1ccc(N2CCN(c3ccccc3F)CC2)c(NC(=O)Nc2cccc(OC)c2)c1,8
O=C(c1ccco1)N1CCCN(C(=O)c2ccco2)CC1,-23
Cc1ccc(OC(=O)c2cccc(S(=O)(=O)N3CCCC3)c2)c(-n2nc3ccccc3n2)c1,-7
Cc1ccc(CS(=O)(=O)CCC(=O)NCCC2=CCCCC2)cc1,0
Cc1ccccc1C(=O)NC(=S)Nc1ccccc1N1CCCC1,-3
CCOC(=O)C(/C=C(\C#N)C(=O)OCC)=C(/N)N1CCN(c2ccccc2)CC1,-7
COc1ccc(C(=O)N2CCCC(c3ccccc3)C2)cc1 (stereo not given),136*
O=C(NCc1ccco1)c1ccc(-c2ccccc2Cl)o1,-7
O=C(CSCCO)Nc1ccc(C2CCCCC2)cc1,-5
NNC(=O)CCc1ccc(S(=O)(=O)N2CCOCC2)cc1,-81
COC(=O)c1ccsc1-n1cc(C#N)c(=O)n(C)c1=O,9
O=C(CN(C(=O)Cn1nnc(-c2cccs2)n1)c1cnc2ccccc2c1)NCC1CCCO1 (stereo not given),9
Nc1ccc(C(=O)OCc2csc(-c3ccccc3)n2)cc1[N+](=O)[O-],3
C=CCn1cc(C(=O)OC)c(=O)c2cc(S(=O)(=O)N3CCC(C)CC3)ccc21,0
COc1ccc(-c2nc(CS(=O)CC(=O)NCCCN3CC(C)CC(C)C3)c(C)o2)cc1OC (stereo not given),-7
Cc1ccc(C(=O)CSc2nnc(-c3ccccc3)o2)cc1,113
O=C(CN(Cc1cccs1)C(=O)CNS(=O)(=O)c1ccc(F)cc1)NCc1ccco1,171*
COc1ccc(/C=C/C(=O)NC(=S)Nc2ccccc2C(=O)NC2CCCCC2)cc1,8
Cn1nnnc1SCC(=O)c1cccs1,-9
CCOC(=O)C1CCCN(C(=O)C2CC(=O)N(c3ccc(C)cc3)C2)C1 (stereo not given),-15
O=C(NC1CCCc2ccccc21)C1CCN(c2nnc(-n3cccc3)s2)CC1 (stereo not given),186*
Cc1cc(C(=O)COC(=O)Cc2n[nH]c(=O)c3ccccc23)c(C)n1-c1cccc(C(F)(F)F)c1,-6
SMILES,INS promoter act
O=C(NCCC1=CCCCC1)C1CCN(S(=O)(=O)N2CCCC2)CC1,-7
CC1CCCN(CCCOc2ccc([N+](=O)[O-])cc2)C1 (stereo not given),8
COc1ccc(Cl)cc1NC(=O)c1cccc(NC(=O)CCC(=O)O)c1,0
CCn1c(SCC(=O)Nc2cccc(NC(=O)c3cccs3)c2)nnc1-c1ccncc1,0
CC(C)OCCCNC(=O)c1ccccc1Oc1ccccc1,346
Cc1ccc(-c2nnn(CC(=O)N(c3cccc(F)c3)C(C(=O)NC3CCCC3)c3ccco3)n2)o1 (stereo not given),4
COc1ccccc1OCCn1cc(C#N)c2ccccc21,8
CCN(CC)CCNC(=O)C(=O)NCC1OCCN1S(=O)(=O)c1ccc2c(c1)OCCO2 (stereo not given),-9

# Source: PubChem BioAssay
